# Measured values as given in ChEMBL document CHEMBL1154044, “5-Nitro-2-furyl derivative actives against Trypanosoma cruzi: preliminary in vivo studies” (Eur J Med Chem, 2009).
# Active and inactive are the calls of the source. The calls are words filed in the database; no cut-off is given here.
# Tests used:
# Mus musculus [1] = assay: Toxicity in CD1 mouse liver at 300 mg/kg, ip after 3 days by histological study; type: organism-based; parameters: dose 300 mg/kg, route intraperitoneal; conditions: in vivo, 72 h
# Method in brief: (§1)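 Healthy female CD1 mice (20–22 g), 5–7 per group, given a single oral (intragastric) or i.p. dose in saline:Tween 80 (4:1) vehicle. Sacrificed on day 3 after ether anaesthesia. Organs fixed in 10% aqueous formalin for histology. Scored against untreated animals from no change to +++ (many changes).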
# Mus musculus [2] = assay: Toxicity in CD1 mouse assessed as glutamic-oxalacetate transaminase level at 300 mg/kg, ip after 3 days; type: organism-based; parameters: dose 300 mg/kg, route intraperitoneal; conditions: in vivo, 72 h
# Method in brief: (§2)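 Healthy female CD1 mice (5–7 per group) received a single oral dose of 450 mg/kg or an i.p. dose of 300 mg/kg, with vehicle controls. On day 3 they were sacrificed under ether anaesthesia. Blood was drawn from the subclavian artery and kept at 0 °C in EDTA or heparin. Leukocytes, haemoglobin, haematocrit, GPT and GOT were measured within 24 h and compared with normal ranges.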
# Mus musculus [3] = assay: Toxicity in CD1 mouse brain at 300 mg/kg, ip after 3 days by histological study; type: organism-based; parameters: dose 300 mg/kg, route intraperitoneal; conditions: in vivo, 72 h; method in brief: as §1
# Mus musculus [4] = assay: Toxicity in CD1 mouse assessed as glutamic-pyruvate transaminase level at 300 mg/kg, ip after 3 days; type: organism-based; parameters: dose 300 mg/kg, route intraperitoneal; conditions: in vivo, 72 h; method in brief: as §2
# Mus musculus [5] = assay: Toxicity in CD1 mouse kidney at 450 mg/kg, po after 3 days by histological study; type: organism-based; parameters: dose 450 mg/kg, route oral; conditions: in vivo, 72 h; method in brief: as §1
# Mus musculus [6] = assay: Toxicity in CD1 mouse intestine at 300 mg/kg, ip after 3 days by histological study; type: organism-based; parameters: dose 300 mg/kg, route intraperitoneal; conditions: in vivo, 72 h; method in brief: as §1
# Trypanosoma cruzi [7] = assay: Growth inhibition of Trypanosoma cruzi Tulahuen 2 epimastigote at 5 uM after 5 days; type: functional; conditions: Trypanosoma cruzi, Tulahuen 2, 120 h; read-out: GI
# Mus musculus [8] = assay: Toxicity in CD1 mouse kidney at 300 mg/kg, ip after 3 days by histological study; type: organism-based; parameters: dose 300 mg/kg, route intraperitoneal; conditions: in vivo, 72 h; method in brief: as §1
# Mus musculus [9] = assay: Toxicity in CD1 mouse assessed as glutamic-pyruvate transaminase level at 450 mg/kg, po after 3 days; type: organism-based; parameters: dose 450 mg/kg, route oral; conditions: in vivo, 72 h; method in brief: as §2
# Mus musculus [10] = assay: Toxicity in CD1 mouse lung at 450 mg/kg, po after 3 days by histological study; type: organism-based; parameters: dose 450 mg/kg, route oral; conditions: in vivo, 72 h; method in brief: as §1
# Mus musculus [11] = assay: Toxicity in CD1 mouse lung at 300 mg/kg, ip after 3 days by histological study; type: organism-based; parameters: dose 300 mg/kg, route intraperitoneal; conditions: in vivo, 72 h; method in brief: as §1
# Mus musculus [12] = assay: Toxicity in CD1 mouse brain at 450 mg/kg, po after 3 days by histological study; type: organism-based; parameters: dose 450 mg/kg, route oral; conditions: in vivo, 72 h; method in brief: as §1
# Mus musculus [13] = assay: Toxicity in CD1 mouse intestine at 450 mg/kg, po after 3 days by histological study; type: organism-based; parameters: dose 450 mg/kg, route oral; conditions: in vivo, 72 h; method in brief: as §1
# Mus musculus [14] = assay: Toxicity in CD1 mouse assessed as haemoglobin level at 450 mg/kg, po after 3 days; type: organism-based; parameters: dose 450 mg/kg, route oral; conditions: in vivo, 72 h; method in brief: as §2
# Mus musculus [15] = assay: Toxicity in CD1 mouse assessed as leukocyte level at 300 mg/kg, ip after 3 days; type: organism-based; parameters: dose 300 mg/kg, route intraperitoneal; conditions: in vivo, 72 h; method in brief: as §2
# Mus musculus [16] = assay: Toxicity in CD1 mouse assessed as glutamic-oxalacetate transaminase level at 450 mg/kg, po after 3 days; type: organism-based; parameters: dose 450 mg/kg, route oral; conditions: in vivo, 72 h; method in brief: as §2
# Mus musculus [17] = assay: Toxicity in CD1 mouse assessed as hematocrite level at 450 mg/kg, po after 3 days; type: organism-based; parameters: dose 450 mg/kg, route oral; conditions: in vivo, 72 h; method in brief: as §2
# Mus musculus [18] = assay: Toxicity in CD1 mouse assessed as decrease in weight respect to day zero at 300 mg/kg, ip after 3 days; type: organism-based; parameters: dose 300 mg/kg, route intraperitoneal; scale not given: the % may be the effect or the level left; conditions: in vivo, 72 h
# Method in brief: (§3)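 Healthy 2-month-old female CD1 mice (20–22 g, 5–7 per group) received one dose. Oral doses of 450 or 300 mg/kg were given by intragastric syringe; i.p. doses of 300 or 150 mg/kg by injection. Drugs were suspended in saline:Tween 80 (4:1), and a vehicle-only control was included. Mice were weighed and observed daily for 3 days. Weight change is expressed as percent relative to day zero.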
# Mus musculus [19] = assay: Toxicity in CD1 mouse heart at 450 mg/kg, po after 3 days by histological study; type: organism-based; parameters: dose 450 mg/kg, route oral; conditions: in vivo, 72 h; method in brief: as §1
# Mus musculus [20] = assay: Toxicity in CD1 mouse assessed as haemoglobin level at 300 mg/kg, ip after 3 days; type: organism-based; parameters: dose 300 mg/kg, route intraperitoneal; conditions: in vivo, 72 h; method in brief: as §2
# Mus musculus [21] = assay: Toxicity in CD1 mouse heart at 300 mg/kg, ip after 3 days by histological study; type: organism-based; parameters: dose 300 mg/kg, route intraperitoneal; conditions: in vivo, 72 h; method in brief: as §1
# Mus musculus [22] = assay: Toxicity in CD1 mouse liver at 450 mg/kg, po after 3 days by histological study; type: organism-based; parameters: dose 450 mg/kg, route oral; conditions: in vivo, 72 h; method in brief: as §1
# Mus musculus [23] = assay: Toxicity in CD1 mouse assessed as increase in weight respect to day zero at 450 mg/kg, po after 3 days; conditions: in vivo, 72 h
# Mus musculus [24] = assay: Toxicity in CD1 mouse assessed as leukocyte level at 450 mg/kg, po after 3 days; type: organism-based; parameters: dose 450 mg/kg, route oral; conditions: in vivo, 72 h; method in brief: as §2
# Mus musculus [25] = assay: Toxicity in CD1 mouse assessed as survival at 450 mg/kg, po after 3 days; type: organism-based; parameters: dose 450 mg/kg, route oral; conditions: in vivo, 72 h
# Method in brief: (§4)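 Healthy 2-month-old female CD1 mice (20–22 g), groups of 5–7, given one oral dose by intragastric syringe or one i.p. injection. Compound suspended in saline:Tween 80 (4:1) with sonication just before dosing; vehicle-treated controls included. Weighed and observed daily over 3 days for skin, physical aspect, activity and faeces; survival recorded at day 3.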
# Mus musculus [26] = assay: Toxicity in CD1 mouse assessed as hematocrite level at 300 mg/kg, ip after 3 days; type: organism-based; parameters: dose 300 mg/kg, route intraperitoneal; conditions: in vivo, 72 h; method in brief: as §2
# Trypanosoma cruzi [27] = assay: Antitrypanosomal activity against Trypanosoma cruzi infected in po dosed CD1 mouse assessed as prevention of amastigote nest in smooth muscle administered daily for 14 days measured on day 45; type: functional, organism-based; conditions: Muscle tissue
# Method in brief: (§5)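 T. cruzi, a Uruguayan patient isolate, was inoculated intradermally into 2-month-old female CD1 mice (20–22 g). Dosing began on day 15 after parasitaemia was observed. Drugs were suspended in saline:Tween 80 (4:1) and given by intragastric syringe once daily for 14 days, with untreated controls. On day 45 after treatment start, heart and muscle sections were scored by two independent observers for amastigotes and inflammatory infiltrates. Groups had 5–7 mice.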
# Trypanosoma cruzi [28] = assay: Antitrypanosomal activity against Trypanosoma cruzi infected in po dosed CD1 mouse assessed as prevention of amastigote nest in heart administered daily for 14 days measured on day 45; type: functional, organism-based; method in brief: as §5
# Trypanosoma cruzi [29] = assay: Antitrypanosomal activity against Trypanosoma cruzi infected in po dosed CD1 mouse assessed as prevention of inflammatory infiltrates in heart administered daily for 14 days measured on day 45; type: functional, organism-based; method in brief: as §5
# Mus musculus [30] = assay: Toxicity in CD1 mouse assessed as increase in weight respect to day zero at 300 mg/kg, ip after 3 days; type: organism-based; parameters: dose 300 mg/kg, route intraperitoneal; conditions: in vivo, 72 h; method in brief: as §3
# Mus musculus [31] = assay: Toxicity in CD1 mouse assessed as survival at 300 mg/kg, ip after 3 days; type: organism-based; parameters: dose 300 mg/kg, route intraperitoneal; conditions: in vivo, 72 h; method in brief: as §4
# Trypanosoma cruzi [32] = assay: Antitrypanosomal activity against Trypanosoma cruzi infected in po dosed CD1 mouse assessed as prevention of inflammatory infiltrates in smooth muscle administered daily for 14 days measured on day 45; type: functional, organism-based; conditions: Muscle tissue; method in brief: as §5
# Mus musculus [33] = assay: Toxicity in CD1 mouse assessed as survival at 300 mg/kg, po after 3 days; type: organism-based; parameters: dose 300 mg/kg, route oral; conditions: in vivo, 72 h; method in brief: as §4
# Mus musculus [34] = assay: Toxicity in CD1 mouse assessed as decrease in weight respect to day zero at 300 mg/kg, po after 3 days; type: organism-based; parameters: dose 300 mg/kg, route oral; scale not given: the % may be the effect or the level left; conditions: in vivo, 72 h; method in brief: as §3
# Mus musculus [35] = assay: Toxicity in CD1 mouse assessed as decrease in weight respect to day zero at 450 mg/kg, po after 3 days; type: organism-based; parameters: dose 450 mg/kg, route oral; scale not given: the % may be the effect or the level left; conditions: in vivo, 72 h; method in brief: as §3
# Mus musculus [36] = assay: Toxicity in CD1 mouse assessed as decrease in weight respect to day zero at 150 mg/kg, ip after 3 days; type: organism-based; parameters: dose 150 mg/kg, route intraperitoneal; scale not given: the % may be the effect or the level left; conditions: in vivo, 72 h; method in brief: as §3
# Mus musculus [37] = assay: Toxicity in CD1 mouse assessed as survival at 150 mg/kg, ip after 3 days; type: organism-based; parameters: dose 150 mg/kg, route intraperitoneal; conditions: in vivo, 72 h; method in brief: as §4
SMILES,Activity (Mus musculus [1]),Activity (Mus musculus [2]) [IU/L],Activity (Mus musculus [3]),Activity (Mus musculus [4]) [IU/L],Activity (Mus musculus [5]),Activity (Mus musculus [6]),inhibition of growth at 5 µM (Trypanosoma cruzi [7]) [%],Activity (Mus musculus [8]),Activity (Mus musculus [9]) [IU/L],Activity (Mus musculus [10]),Activity (Mus musculus [11]),Activity (Mus musculus [12]),Activity (Mus musculus [13]),Activity (Mus musculus [14]) [g/dL],Activity (Mus musculus [15]) [µL⁻¹],Activity (Mus musculus [16]) [IU/L],Activity (Mus musculus [19]),Activity (Mus musculus [21]),Activity (Mus musculus [22]),Activity (Mus musculus [25]),further results
CCCCCCOC(=O)N/N=C/c1ccc([N+](=O)[O-])o1,Toxic,140,Non-toxic,32,Non-toxic,Non-toxic,93,Non-toxic,34,Non-toxic,Non-toxic,Non-toxic,Non-toxic,10.6,4900,192,Non-toxic,Non-toxic,Toxic,Non-toxic,Activity (Mus musculus [17]): 34.4%; Activity (Mus musculus [18]): 0%; Activity (Mus musculus [20]): 12.3 g/dL; Activity (Mus musculus [23]): 3%; Activity (Mus musculus [24]): 2700 µL⁻¹; Activity (Mus musculus [26]): 38.7%
CCCCCCNC(=O)N/N=C/C=C/c1ccc([N+](=O)[O-])o1,Toxic,109,Non-toxic,76.2,Non-toxic,Non-toxic,82,Toxic,29.4,Non-toxic,Non-toxic,Non-toxic,Non-toxic,16.3,31700,94.1,Non-toxic,Non-toxic,Toxic,Non-toxic,Activity (Trypanosoma cruzi [27]): Active; Activity (Trypanosoma cruzi [28]): Active; Activity (Trypanosoma cruzi [29]): Active; Activity (Mus musculus [30]): 8%; Activity (Mus musculus [31]): Non-toxic; Activity (Mus musculus [20]): 12.8 g/dL; Activity (Mus musculus [23]): 21%; Activity (Mus musculus [24]): 32400 µL⁻¹; Activity (Trypanosoma cruzi [32]): Active
CC1CS(=O)(=O)CCN1/N=C/c1ccc([N+](=O)[O-])o1 (stereo unspecified) [NIFURTIMOX],Toxic,177,Non-toxic,32.5,Toxic,Non-toxic,46,Non-toxic,49,Non-toxic,Non-toxic,Non-toxic,Non-toxic,13.5,5100,162,Non-toxic,Non-toxic,Toxic,Non-toxic,Activity (Mus musculus [33]): Non-toxic; Activity (Mus musculus [34]): 0%; Activity (Mus musculus [17]): 42.4%; Activity (Mus musculus [18]): 3%; Activity (Mus musculus [31]): Non-toxic; Activity (Mus musculus [35]): 6%; Activity (Mus musculus [20]): 13.2 g/dL; Activity (Mus musculus [24]): 6700 µL⁻¹; Activity (Mus musculus [26]): 39.3%
CCCCNC(=O)N/N=C/c1ccc([N+](=O)[O-])o1,Toxic,–,Non-toxic,–,Toxic,Non-toxic,30,Toxic,–,Non-toxic,Non-toxic,Non-toxic,Toxic,–,–,–,Non-toxic,Non-toxic,Toxic,Non-toxic,Activity (Mus musculus [36]): 6%; Activity (Mus musculus [33]): Non-toxic; Activity (Trypanosoma cruzi [28]): Active; Activity (Trypanosoma cruzi [29]): Active; Activity (Mus musculus [34]): 4%; Activity (Mus musculus [37]): Non-toxic; Activity (Mus musculus [31]): Toxic; Activity (Mus musculus [35]): 1%
